ChEMBL document CHEMBL2434844, “Synthesis, antimicrobial, antioxidant activities of novel 6-aryl-5-cyano thiouracil derivatives” (Eur J Med Chem, 2013)
Values after ≈ are worked out from the molar mass of the structure shown. Active and inactive are the calls of the source. The calls are words filed in the database; no cut-off is given here.

Tests used:
[1] = tested on: Bacillus cereus; assay: Antibacterial activity against Bacillus cereus ATCC 14579 after 24 hrs by microdilution technique; format: functional
Procedure, shortened: (§1)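 MIC by agar microdilution on Mueller-Hinton agar per NCCLS 1997. Bacteria subcultured overnight at 37 °C on MHA, Candida on SDA at 35 °C for 24-48 h, each passaged at least twice. Incubated 37 °C in humid chamber, read after 24 h.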

[2] = tested on: Escherichia coli; assay: Antibacterial activity against Escherichia coli ATCC 11775 at 10 mg/disc after 48 hrs by disc-diffusion method; format: functional, DSM 30083 = JCM 1649
Procedure, shortened: (§2)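 Disc diffusion per Bauer method under NCCLS conditions on nutrient agar/Mueller-Hinton agar. Compound dissolved in sterile DMSO at 10 mg/mL, filtered 0.2 µm, stored frozen at -15 °C; 10 mg/disc in DMSO applied. DMSO control. Inhibition zone diameter measured in mm after 48 h incubation at 28 °C.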

[3] = tested on: Aspergillus flavus; assay: Antifungal activity against Aspergillus flavus ATCC 11495 after 24 hrs by microdilution technique; format: functional
[4] = tested on: Staphylococcus aureus; assay: Antibacterial activity against Staphylococcus aureus ATCC 12600 after 24 hrs by microdilution technique; format: functional; procedure, shortened: as §1
[5] = tested on: Candida albicans; assay: Antifungal activity against Candida albicans ATCC 26555 after 24 hrs by microdilution technique; format: functional; procedure, shortened: as §1
[6] = tested on: Escherichia coli; assay: Antibacterial activity against Escherichia coli ATCC 11775 after 24 hrs by microdilution technique; format: functional; procedure, shortened: as §1
[7] = tested on: Staphylococcus aureus; assay: Antibacterial activity against Staphylococcus aureus ATCC 12600 at 10 mg/disc after 48 hrs by disc-diffusion method; format: functional; procedure, shortened: as §2
[8] = tested on: Aspergillus flavus; assay: Antifungal activity against Aspergillus flavus ATCC 11495 at 10 mg/disc after 48 hrs by disc-diffusion method; format: functional; procedure, shortened: as §2
[9] = tested on: Candida albicans; assay: Antifungal activity against Candida albicans ATCC 26555 at 10 mg/disc after 48 hrs by disc-diffusion method; format: functional; procedure, shortened: as §2
[10] = tested on: Bacillus cereus; assay: Antibacterial activity against Bacillus cereus ATCC 14579 at 10 mg/disc after 48 hrs by disc-diffusion method; format: functional; procedure, shortened: as §2

| Structure (SMILES) | MIC ([1]; ATCC 14579, 24 h) [µg/mL] | diameter of the inhibition zone (DIZ) [2] [mm] | MIC [3] | MIC ([4]; ATCC 12600, 24 h) [µg/mL] | MIC [5] | MIC ([6]; DSM 30083 = JCM 1649, 24 h) [µg/mL] | diameter of the inhibition zone (DIZ) [7] | diameter of the inhibition zone (DIZ) [8] | diameter of the inhibition zone (DIZ) [9] | diameter of the inhibition zone (DIZ) [10] | MIC ([3]; ATCC 11495, 24 h) [µg/mL] | MIC ([5]; ATCC 26555, 24 h) [µg/mL] | MIC [4] | MIC [1] | diameter of the inhibition zone (DIZ) ([2]; DSM 30083 = JCM 1649) | MIC ([6]; DSM 30083 = JCM 1649) |
| --- | --- | --- | --- | --- | --- | --- | --- | --- | --- | --- | --- | --- | --- | --- | --- | --- |
| Cc1cc(C)n(-c2nc(=S)[nH]c(-c3ccc(F)cc3)c2C#N)n1 | 32 (≈ 98.3 µM) | 11 | inactive | 32 (≈ 98.3 µM) | inactive | 32 (≈ 98.3 µM) | 13 mm | inactive | inactive | 12 mm | – | – | – | – | – | – |
| N#Cc1c(-c2ccc(F)cc2)[nH]c(=S)n2ncnc12 | 128 (≈ 472 µM) | 8 | – | 128 (≈ 472 µM) | – | 128 (≈ 472 µM) | 7 mm | 7 mm | 8 mm | 6 mm | 256 (≈ 944 µM) | 128 (≈ 472 µM) | – | – | – | – |
| N#Cc1c(-c2ccc(Br)cc2)[nH]c(=S)n2nnnc12 | 32 (≈ 96 µM) | 12 | inactive | 16 (≈ 48 µM) | inactive | 32 (≈ 96 µM) | 14 mm | inactive | inactive | 13 mm | – | – | – | – | – | – |
| COc1cc(-c2[nH]c(=S)n3cnnc3c2C#N)cc(OC)c1OC | 16 (≈ 46.6 µM) | 13 | – | 16 (≈ 46.6 µM) | – | 16 (≈ 46.6 µM) | 21 mm | 18 mm | 17 mm | 18 mm | 16 (≈ 46.6 µM) | 16 (≈ 46.6 µM) | – | – | – | – |
| COc1ccc(/C=N/Nc2nc(=S)[nH]c(-c3ccc(Br)cc3)c2C#N)cc1 | 32 (≈ 72.7 µM) | 12 | – | 32 (≈ 72.7 µM) | – | 32 (≈ 72.7 µM) | 18 mm | 14 mm | 16 mm | 16 mm | 32 (≈ 72.7 µM) | 32 (≈ 72.7 µM) | – | – | – | – |
| COc1cc(-c2[nH]c(=S)nc(-n3nc(C)cc3C)c2C#N)cc(OC)c1OC | 32 (≈ 80.5 µM) | 12 | inactive | 32 (≈ 80.5 µM) | inactive | 32 (≈ 80.5 µM) | 11 mm | inactive | inactive | 11 mm | – | – | – | – | – | – |
| Cc1nc2c(C#N)c(-c3ccc(Br)cc3)[nH]c(=S)n2n1 | 128 (≈ 370 µM) | 6 | – | 128 (≈ 370 µM) | – | 128 (≈ 370 µM) | 7 mm | 7 mm | 8 mm | 6 mm | 256 (≈ 739 µM) | 128 (≈ 370 µM) | – | – | – | – |
| N#Cc1c(-c2ccc(F)cc2)[nH]c(=S)n2c(=S)[nH]nc12 | 64 (≈ 211 µM) | 11 | inactive | – | – | 64 (≈ 211 µM) | inactive | inactive | 12 mm | 11 mm | – | 32 (≈ 105 µM) | inactive | – | – | – |
| N#Cc1c(-c2ccc(Br)cc2)[nH]c(=S)n2c(=O)[nH]nc12 | – | – | inactive | 64 (≈ 184 µM) | inactive | – | 11 mm | inactive | inactive | inactive | – | – | – | inactive | inactive | inactive |
| COc1cc(-c2[nH]c(=S)n3ncnc3c2C#N)cc(OC)c1OC | 128 (≈ 373 µM) | 6 | – | 128 (≈ 373 µM) | – | 128 (≈ 373 µM) | 7 mm | 7 mm | 8 mm | 5 mm | 256 (≈ 746 µM) | 128 (≈ 373 µM) | – | – | – | – |
| Cc1cc(C)n(-c2nc(=S)[nH]c(-c3ccc(Br)cc3)c2C#N)n1 | 32 (≈ 82.8 µM) | 11 | inactive | 32 (≈ 82.8 µM) | inactive | 32 (≈ 82.8 µM) | 12 mm | inactive | inactive | 12 mm | – | – | – | – | – | – |
| Cc1nnc2c(C#N)c(-c3ccc(Br)cc3)[nH]c(=S)n12 | – | – | inactive | – | inactive | – | inactive | inactive | inactive | inactive | – | – | inactive | inactive | inactive | inactive |
| N#Cc1c(-c2ccc(F)cc2)[nH]c(=S)n2nnnc12 | 32 (≈ 118 µM) | 13 | inactive | 16 (≈ 58.8 µM) | inactive | 32 (≈ 118 µM) | 15 mm | inactive | inactive | 15 mm | – | – | – | – | – | – |
| N#Cc1c(-c2ccc(Br)cc2)[nH]c(=S)n2c(=O)c(=O)[nH]nc12 | – | – | – | 32 (≈ 85.1 µM) | inactive | – | 13 mm | 17 mm | inactive | inactive | 16 (≈ 42.5 µM) | – | – | inactive | inactive | inactive |
| N#Cc1c(-c2ccc(Br)cc2)[nH]c(=S)n2c(=S)[nH]nc12 | 64 (≈ 176 µM) | 11 | inactive | – | – | 64 (≈ 176 µM) | inactive | inactive | 12 mm | 10 mm | – | 32 (≈ 87.9 µM) | inactive | – | – | – |
| COc1cc(-c2[nH]c(=S)n3c(=S)[nH]nc3c2C#N)cc(OC)c1OC | 64 (≈ 170 µM) | 10 | inactive | – | – | 64 (≈ 170 µM) | inactive | inactive | 12 mm | 11 mm | – | 32 (≈ 85.2 µM) | inactive | – | – | – |
